The text below walks through data of PMC4503343 (Molecular pharmacology, 2013).

Like-named read-outs stand apart in the source and are kept apart here.

One data set concerns the target human P-gp wild-type (Homo sapiens, UniProt P08183). It is filed as cell-based.
Another data set deals with human P-gp Y950F (Homo sapiens, UniProt P08183, Y950F). The data set is described as follows: Inhibition of rh123 efflux, Y950F mutant. It is filed as cell-based.
The target in the next data set is human P-gp Y953F (Homo sapiens, UniProt P08183, Y953F). The data set is described as follows: Inhibition of rh123 efflux, Y953F mutant. The class given is cell-based.
Sequence of human P-gp Y953F (P08183 whole entry Y953F): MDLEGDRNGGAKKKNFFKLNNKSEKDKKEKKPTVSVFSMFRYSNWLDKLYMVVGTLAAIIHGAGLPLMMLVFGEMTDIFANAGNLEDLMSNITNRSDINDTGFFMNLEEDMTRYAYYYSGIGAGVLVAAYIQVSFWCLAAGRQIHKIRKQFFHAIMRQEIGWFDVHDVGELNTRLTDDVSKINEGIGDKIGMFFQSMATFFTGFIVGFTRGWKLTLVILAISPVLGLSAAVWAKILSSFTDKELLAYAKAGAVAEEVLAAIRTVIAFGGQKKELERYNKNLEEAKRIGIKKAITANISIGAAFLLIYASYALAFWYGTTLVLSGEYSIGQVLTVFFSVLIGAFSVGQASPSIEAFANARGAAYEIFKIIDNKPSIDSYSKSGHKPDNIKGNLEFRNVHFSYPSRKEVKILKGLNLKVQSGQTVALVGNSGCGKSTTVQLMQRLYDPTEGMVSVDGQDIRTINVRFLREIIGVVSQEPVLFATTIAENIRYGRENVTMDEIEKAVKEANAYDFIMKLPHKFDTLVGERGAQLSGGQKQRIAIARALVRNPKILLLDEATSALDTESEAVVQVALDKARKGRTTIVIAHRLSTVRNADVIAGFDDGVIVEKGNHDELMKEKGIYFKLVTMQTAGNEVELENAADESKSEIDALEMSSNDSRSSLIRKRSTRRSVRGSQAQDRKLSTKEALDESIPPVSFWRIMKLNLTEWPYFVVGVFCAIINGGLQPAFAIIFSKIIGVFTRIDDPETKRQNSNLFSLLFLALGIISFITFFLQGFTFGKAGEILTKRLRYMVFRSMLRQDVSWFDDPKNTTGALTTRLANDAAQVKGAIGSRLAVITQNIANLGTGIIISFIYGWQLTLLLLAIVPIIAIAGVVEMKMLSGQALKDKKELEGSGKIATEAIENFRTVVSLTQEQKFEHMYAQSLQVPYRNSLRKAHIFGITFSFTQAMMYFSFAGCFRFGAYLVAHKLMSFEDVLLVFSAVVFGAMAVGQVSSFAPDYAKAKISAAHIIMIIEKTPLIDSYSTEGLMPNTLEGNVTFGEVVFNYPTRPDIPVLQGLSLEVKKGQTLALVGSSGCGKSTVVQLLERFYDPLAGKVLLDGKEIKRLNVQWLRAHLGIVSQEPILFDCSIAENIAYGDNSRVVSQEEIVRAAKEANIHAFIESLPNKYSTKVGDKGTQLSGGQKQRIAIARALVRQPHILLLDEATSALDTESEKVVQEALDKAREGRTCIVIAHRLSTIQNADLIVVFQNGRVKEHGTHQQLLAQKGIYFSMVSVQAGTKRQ
The target of data set [1] is T1, human P-gp Q132R (Homo sapiens, UniProt P08183, Q132R). The data set is described as follows: Inhibition of rh123 efflux, Q132R mutant. It is filed as cell-based. To be noted: for fold difference in IC50 values for wild-type protein and the Q132R mutant: Q132R mutant vs wild-type.
The target in a further data set is human P-gp Q132R/Y953F (Homo sapiens, UniProt P08183, Q132R/Y953F). As to the kind of experiment: Inhibition of rh123 efflux, Q132R/Y953F mutant. To be noted: for fold higher IC50 value than the Q132R mutation: Q132R/Y953F mutant vs Q132R. It is filed as cell-based.
The subject of data set [2] is human P-gp Q132R/Y950F/Y953F. As to the kind of experiment: Inhibition of rh123 efflux, Q132R/Y950F/Y953F triple mutant. To be noted: in the Q132R background. The class given is cell-based.
Data set [3] can be described thus: pKa and protonated fraction of propafenone analogs. Conditions: at intracellular pH, estimated from pKa. The class given is physicochemical.
The conditions of data set [4]: ref Ecker et al., 1999; cited from earlier work.
For the next data set, the target named is human P-gp Y950F/Y953F (Homo sapiens, UniProt P08183, Y950F/Y953F). As to the kind of experiment: Inhibition of rh123 efflux, Y950F/Y953F double mutant. The class given is cell-based.
Sequence of human P-gp Y950F/Y953F (P08183 whole entry Y950F/Y953F): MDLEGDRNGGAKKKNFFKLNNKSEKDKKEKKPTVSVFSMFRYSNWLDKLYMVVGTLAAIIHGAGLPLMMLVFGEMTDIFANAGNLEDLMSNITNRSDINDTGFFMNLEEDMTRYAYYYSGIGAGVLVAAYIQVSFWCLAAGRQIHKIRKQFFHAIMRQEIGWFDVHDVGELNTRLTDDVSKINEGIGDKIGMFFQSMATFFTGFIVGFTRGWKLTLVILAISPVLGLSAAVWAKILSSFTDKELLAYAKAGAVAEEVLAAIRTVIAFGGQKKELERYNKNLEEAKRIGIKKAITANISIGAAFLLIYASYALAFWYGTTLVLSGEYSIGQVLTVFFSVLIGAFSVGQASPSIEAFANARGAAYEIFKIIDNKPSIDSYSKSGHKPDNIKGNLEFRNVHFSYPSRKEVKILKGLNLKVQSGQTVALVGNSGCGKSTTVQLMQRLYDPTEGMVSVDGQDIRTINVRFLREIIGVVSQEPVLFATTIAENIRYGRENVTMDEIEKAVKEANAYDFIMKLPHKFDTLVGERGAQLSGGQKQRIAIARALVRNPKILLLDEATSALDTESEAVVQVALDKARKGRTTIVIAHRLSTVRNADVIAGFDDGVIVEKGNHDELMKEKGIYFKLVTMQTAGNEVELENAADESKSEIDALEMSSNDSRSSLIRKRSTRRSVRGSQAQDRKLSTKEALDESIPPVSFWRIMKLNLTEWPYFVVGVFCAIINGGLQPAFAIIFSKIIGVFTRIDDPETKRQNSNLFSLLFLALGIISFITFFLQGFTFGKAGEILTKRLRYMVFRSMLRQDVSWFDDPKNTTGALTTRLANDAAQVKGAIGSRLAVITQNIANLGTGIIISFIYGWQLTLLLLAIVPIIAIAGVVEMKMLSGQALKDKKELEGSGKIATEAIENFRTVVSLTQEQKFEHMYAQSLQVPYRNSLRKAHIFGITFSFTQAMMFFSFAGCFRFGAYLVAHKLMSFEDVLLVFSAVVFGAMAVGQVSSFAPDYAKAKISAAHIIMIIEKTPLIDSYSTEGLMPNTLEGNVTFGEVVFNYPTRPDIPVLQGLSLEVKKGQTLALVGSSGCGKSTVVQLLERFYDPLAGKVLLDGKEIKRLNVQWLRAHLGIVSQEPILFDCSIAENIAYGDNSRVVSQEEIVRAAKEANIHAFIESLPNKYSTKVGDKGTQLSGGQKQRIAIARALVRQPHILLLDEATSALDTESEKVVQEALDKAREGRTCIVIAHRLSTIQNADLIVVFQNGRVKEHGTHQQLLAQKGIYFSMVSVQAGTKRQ
A further data set has as its target human P-gp Q132R/Y950F (Homo sapiens, UniProt P08183, Q132R/Y950F). The data set is described as follows: Inhibition of rh123 efflux, Q132R/Y950F mutant. It is filed as cell-based.
Data set [5] deals with T1, human P-gp Q132R. The data set is described as follows: Continuous monitoring of rh123 zero trans efflux, Q132R mutant. The class given is cell-based. Conditions: mean ± S.D. Put shortly:
(§1)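 HEK293 cells, with endogenous P-gp knocked down by lentiviral shRNA and puromycin selection, were transiently transfected with hexa-His human P-gp mutants. Cells were loaded with 0.53 μM rh123 (final) in DMEM pH 7.8 for 30 min at 37°C, chilled and washed, then effluxed into 37°C DMEM pH 7.4. Flow cytometry ran 5 min at 37°C (488/534 nm). Exponential-fit k was normalized to MRK16 surface staining. n≥3.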

Another data set concerns the target human P-gp Q773R (Homo sapiens, UniProt P08183, Q773R). As to the kind of experiment: Continuous monitoring of rh123 zero trans efflux, Q773R mutant. The class given is cell-based. To be noted: mean ± S.D. Put shortly: as §1
Data set [6] concerns the target human P-gp Q773R/Y950F/Y953F (Homo sapiens, UniProt P08183, Q773R/Y950F/Y953F). The data set is described as follows: Continuous monitoring of rh123 zero trans efflux, Q773R/Y950F/Y953F mutant. To be noted: expressed at the surface. It is filed as cell-based. Put shortly:
as §1

Sequence of human P-gp Y950F (P08183 whole entry Y950F): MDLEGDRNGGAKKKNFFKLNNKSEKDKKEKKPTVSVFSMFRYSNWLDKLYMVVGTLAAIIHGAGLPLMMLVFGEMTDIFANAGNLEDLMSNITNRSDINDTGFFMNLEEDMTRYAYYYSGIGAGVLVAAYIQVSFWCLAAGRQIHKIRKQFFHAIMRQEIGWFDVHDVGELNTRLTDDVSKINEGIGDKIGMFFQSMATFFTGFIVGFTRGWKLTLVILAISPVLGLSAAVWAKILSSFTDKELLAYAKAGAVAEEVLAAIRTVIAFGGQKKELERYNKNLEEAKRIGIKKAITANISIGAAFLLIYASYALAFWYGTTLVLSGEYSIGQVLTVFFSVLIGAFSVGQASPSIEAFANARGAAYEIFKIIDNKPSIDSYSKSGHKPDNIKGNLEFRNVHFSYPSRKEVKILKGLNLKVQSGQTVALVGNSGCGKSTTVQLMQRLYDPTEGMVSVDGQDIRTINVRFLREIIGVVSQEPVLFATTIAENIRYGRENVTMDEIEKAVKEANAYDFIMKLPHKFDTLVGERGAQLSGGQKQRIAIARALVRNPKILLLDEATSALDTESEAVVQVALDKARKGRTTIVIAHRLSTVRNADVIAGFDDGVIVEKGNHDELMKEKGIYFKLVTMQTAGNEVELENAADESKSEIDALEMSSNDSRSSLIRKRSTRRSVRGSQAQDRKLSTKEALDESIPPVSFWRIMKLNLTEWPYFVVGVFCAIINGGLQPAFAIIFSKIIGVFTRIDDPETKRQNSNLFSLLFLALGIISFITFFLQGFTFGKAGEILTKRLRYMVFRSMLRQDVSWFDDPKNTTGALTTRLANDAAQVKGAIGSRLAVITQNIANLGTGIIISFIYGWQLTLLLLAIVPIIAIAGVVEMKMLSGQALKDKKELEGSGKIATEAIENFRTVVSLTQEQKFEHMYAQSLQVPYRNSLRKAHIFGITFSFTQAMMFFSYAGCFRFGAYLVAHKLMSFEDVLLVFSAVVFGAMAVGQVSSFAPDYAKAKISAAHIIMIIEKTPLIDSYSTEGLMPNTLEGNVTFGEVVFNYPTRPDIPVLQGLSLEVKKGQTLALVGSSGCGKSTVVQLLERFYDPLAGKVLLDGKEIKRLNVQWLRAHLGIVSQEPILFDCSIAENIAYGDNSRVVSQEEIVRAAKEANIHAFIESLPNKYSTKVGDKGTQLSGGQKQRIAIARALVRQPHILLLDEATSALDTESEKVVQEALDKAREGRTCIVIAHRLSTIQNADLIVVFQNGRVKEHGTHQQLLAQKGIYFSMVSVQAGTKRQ
Sequence of human P-gp wild-type (P08183 whole entry): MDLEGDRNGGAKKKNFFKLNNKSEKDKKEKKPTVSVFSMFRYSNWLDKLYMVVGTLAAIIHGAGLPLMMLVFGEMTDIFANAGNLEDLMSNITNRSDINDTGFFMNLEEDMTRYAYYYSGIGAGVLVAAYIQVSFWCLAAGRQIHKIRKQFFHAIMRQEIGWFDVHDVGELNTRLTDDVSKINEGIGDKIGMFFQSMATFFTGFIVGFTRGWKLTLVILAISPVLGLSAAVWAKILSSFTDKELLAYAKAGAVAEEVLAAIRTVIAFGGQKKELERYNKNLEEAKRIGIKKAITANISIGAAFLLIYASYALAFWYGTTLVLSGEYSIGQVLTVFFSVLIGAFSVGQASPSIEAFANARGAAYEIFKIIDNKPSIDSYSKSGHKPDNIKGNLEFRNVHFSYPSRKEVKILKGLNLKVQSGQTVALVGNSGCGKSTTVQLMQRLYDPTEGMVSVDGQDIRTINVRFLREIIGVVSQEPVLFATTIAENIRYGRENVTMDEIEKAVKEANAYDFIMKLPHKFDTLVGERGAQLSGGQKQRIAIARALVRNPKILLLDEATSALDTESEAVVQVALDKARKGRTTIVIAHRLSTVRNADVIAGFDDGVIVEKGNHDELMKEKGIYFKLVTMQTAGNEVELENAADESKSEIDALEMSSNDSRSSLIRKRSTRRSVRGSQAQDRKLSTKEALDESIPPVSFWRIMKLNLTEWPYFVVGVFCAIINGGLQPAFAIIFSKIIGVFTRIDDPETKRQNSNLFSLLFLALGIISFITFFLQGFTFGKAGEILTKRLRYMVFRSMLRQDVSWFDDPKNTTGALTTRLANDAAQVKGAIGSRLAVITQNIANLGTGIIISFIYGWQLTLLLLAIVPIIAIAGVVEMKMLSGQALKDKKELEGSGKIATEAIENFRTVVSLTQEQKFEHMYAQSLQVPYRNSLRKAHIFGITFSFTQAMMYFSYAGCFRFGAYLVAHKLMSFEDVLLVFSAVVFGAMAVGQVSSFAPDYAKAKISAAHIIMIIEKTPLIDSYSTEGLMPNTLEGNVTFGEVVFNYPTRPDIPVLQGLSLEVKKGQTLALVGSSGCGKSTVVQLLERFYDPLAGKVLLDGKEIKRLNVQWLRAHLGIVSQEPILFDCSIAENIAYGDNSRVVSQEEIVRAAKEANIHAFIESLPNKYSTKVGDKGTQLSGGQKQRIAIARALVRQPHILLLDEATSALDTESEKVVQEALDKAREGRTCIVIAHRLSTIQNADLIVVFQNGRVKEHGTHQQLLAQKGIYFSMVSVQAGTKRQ

Regarding `O=C(CCc1ccccc1)c1ccccc1OCC(O)CN1CCCCC1` (stereo not drawn) [GPV005], the IC50 at human P-gp wild-type (read-out: IC50 for inhibition of rh123 efflux, wild-type P-gp, HEK293 cells, 37°C, mean ± S.D.) was determined as 518 ± 141 nM; at human P-gp Y950F (read-out: IC50 for inhibition of rh123 efflux, Y950F mutant, HEK293 cells, mean ± S.D.), 1350 ± 229 nM; on human P-gp Y953F (read-out: IC50 for inhibition of rh123 efflux, Y953F mutant, HEK293 cells, mean ± S.D.) it was 1210 ± 362 nM; at human P-gp Q132R [1] (read-out: IC50 for inhibition of rh123 efflux, Q132R mutant, HEK293 cells, mean ± S.D.), 1410 ± 215 nM. Further, the “fold difference in IC50 values for wild-type protein and the Q132R mutant” value on human P-gp Q132R [1] is listed as “at least 3 fold”. On human P-gp Q132R/Y953F, the “fold higher IC50 value than the Q132R mutation” value is listed as 1.5 fold. Also, the “fold change in IC50” value in [2] was found to be 2.3 fold. Besides, the “percentage of protonated (charged) species” value in [3] was above 90%. Moreover, the pKa in [4] is 8.4.
In the case of `O=C(CCc1ccccc1)c1ccccc1OCC(O)CN1CCN(c2ccc(F)cc2)CC1` (stereo not drawn) [GPV031, 1-(2-(3-(4-(4-fluorophenyl)piperazin-1-yl)-2-hydroxypropoxy)phenyl)-3-phenylpropan-1-one], the IC50 was 85 ± 22 nM on human P-gp wild-type; 238 ± 84 nM at human P-gp Y950F; 287 ± 109 nM at human P-gp Y953F; 630 ± 87 nM on human P-gp Y950F/Y953F; 521 ± 183 nM at human P-gp Q132R [1]. Also, the “fold difference in IC50 values for wild-type protein and the Q132R mutant” value at human P-gp Q132R [1] is recorded as “at least 3 fold”. The “fold higher IC50 value than the Q132R mutation” value at human P-gp Q132R/Y953F amounted to 2.1 fold. In addition, the “fold change in IC50” value in data set [2] was determined as 2.7 fold. Also, the “percentage of protonated (charged) species” value in data set [3] was 60–70%. The pKa in data set [4] was 7.3.
Turning to `CCCN(CC(O)COc1ccccc1C(=O)CCc1ccccc1)C(=O)c1ccccc1` (stereo not drawn) [GPV366, N-(2-hydroxy-3-(2-(3-phenylpropanoyl)phenoxy)propyl)-N-propylbenzamide], the IC50 against human P-gp wild-type stood at 2240 ± 391 nM; on human P-gp Y950F it was 2980 ± 79 nM; on human P-gp Y953F, 15900 nM; against human P-gp Y950F/Y953F it was 17800 nM; at human P-gp Q132R [1], 1070 ± 282 nM; against human P-gp Q132R/Y950F, 966 ± 259 nM. Besides, on human P-gp Q132R/Y953F, the IC50 is 3260 ± 965 nM. For the same molecule, the “fold change in IC50 relative to wild-type” value at human P-gp Y953F (Y953F mutant vs wild-type) is recorded as 7.1 fold; at human P-gp Y950F/Y953F (Y950F/Y953F mutant vs wild-type), 8 fold. Moreover, the “fold higher IC50 value than the Q132R mutation” value at human P-gp Q132R/Y953F was determined as 3.0 fold. The “fold change in IC50” value in data set [2] was determined as 4.9 fold.
Consider `COC(=O)c1ccccc1-c1c2ccc(=N)cc-2oc2cc(N)ccc12` [rh123, rhodamine123], for which the “rh123 efflux (fractional transport rate)” value on human P-gp Q132R [5] was 75% ± 11%; at human P-gp Q773R it was 37% ± 8%. In [6], the rh123 efflux entry is reported as “no rh123 efflux was detectable”.

Broadly, the IC50 is the concentration that gives 50% inhibition. A word on the pKa: it is the pH at which an ionisable group is half protonated.
